Assay outcomes from PubChem.
Compounds with a hit are over-represented: about 2.4% of the library has one in this group of screens.
Tb MetRS inh: blocks T. brucei methionyl-tRNA synthetase activity | purified T. brucei MetRS, ATP depletion, Kinase-Glo luminescence | inhibition, % at 11.9 µM | 360,000 tested, 0.4% active | AID 624268;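 active = inhibition above a per-plate cutoff of the control wells' mean inhibition plus 3 SD, cut at about 5.5% in these data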
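Test system – parasite MetRS enzyme · Reagent – substrates ATP, L-methionine and bulk Escherichia coli tRNA · Doses – 11.9 µM compound single dose, 0.9% DMSO · Times – 15 min enzyme-compound preincubation, 2 h reaction, 10 min detection, 25 °C · Signal – Kinase-Glo luminescence, ATP depletion format · Controls – DMSO-only wells as low control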
Neddylation inh: blocks human cullin neddylation. TR-FRET cullin neddylation, biochemical. P61081+Q13564. 360,000 tested, 0.58% active. inhibition, % at 25 µM; in the data active = inhibition above about 36%
CSN deneddyl inh: CSN deneddylation inhibition; Q92905; Purified CSN, SCF-Nedd8-OG deneddylation, fluorescence polarization; inhibition, % at 12.5 µM; 360,000 tested, 0.38% active; AID 651999;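 active = pattern-corrected inhibition above about 35%, with an unprinted fluorescence ratio check between 0.5 and 1.5, limit read from the data, passing the limit was not always enough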
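assay system = purified human Csn5 enzyme expressed in HEK293T cells | amount = 0.24 nM enzyme | buffer or medium = Tris/NaCl/DTT buffer, pH 7.5 | reagent = 10 nM SCFSkp2-Nedd8OG | compound = one concentration, 12.5 µM, 0.25% DMSO | times = 90 min reaction at room temperature | signal = FP | read-out basis = % inhibition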
HNF4A DNA FP: change in binding of human HNF4 alpha to DNA; HNF4a-FITC DNA binding, fluorescence polarization, 1 h; activity change, % at 10 µM; 360,000 tested, 0.3% active; AID 1224865; in the data active = activity change above about 30%, passing the limit was not always enough
Rpn11 block: inhibitors of human proteasome Rpn11; O00487; human 26S proteasome, Ub4-pepOG fluorescence polarization; 20S core pre-blocked with epoxomicin; inhibition, % at 20 µM; 360,000 tested, 0.59% active;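 active = inhibition at 20 µM, scaled to each plate's controls, above about 33%, limit read from the data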
PREPL inhibitor: inhibits the human prolyl oligopeptidase-like enzyme | Q4J6C6 | recombinant PREPL, fluorescence polarization activity-based probe | inhibition, % at 5.96 µM | 320,000 tested, 0.68% active | AID 2751; in the data active = inhibition above about 43%
Target sequence (Q4J6C6 whole entry, looked up): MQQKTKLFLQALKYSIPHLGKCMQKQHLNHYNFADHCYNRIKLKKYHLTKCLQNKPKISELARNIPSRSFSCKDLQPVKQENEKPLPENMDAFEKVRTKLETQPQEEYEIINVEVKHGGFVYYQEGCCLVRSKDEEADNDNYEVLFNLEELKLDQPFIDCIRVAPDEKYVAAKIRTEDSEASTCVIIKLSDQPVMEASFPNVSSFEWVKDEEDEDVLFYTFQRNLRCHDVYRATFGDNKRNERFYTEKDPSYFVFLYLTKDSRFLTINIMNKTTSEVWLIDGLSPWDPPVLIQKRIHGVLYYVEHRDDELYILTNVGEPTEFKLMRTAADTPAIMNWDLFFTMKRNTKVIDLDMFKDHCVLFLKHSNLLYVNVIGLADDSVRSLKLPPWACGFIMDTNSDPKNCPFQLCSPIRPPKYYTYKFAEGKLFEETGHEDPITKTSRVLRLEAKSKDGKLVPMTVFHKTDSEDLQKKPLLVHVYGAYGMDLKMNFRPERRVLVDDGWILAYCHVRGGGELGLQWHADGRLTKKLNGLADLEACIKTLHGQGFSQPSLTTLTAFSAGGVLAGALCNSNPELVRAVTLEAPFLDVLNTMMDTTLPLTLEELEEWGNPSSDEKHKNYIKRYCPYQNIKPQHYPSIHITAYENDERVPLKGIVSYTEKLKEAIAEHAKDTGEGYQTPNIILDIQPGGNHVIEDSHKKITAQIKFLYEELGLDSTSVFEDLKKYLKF
Neddyl inh conf: confirmation of human cullin neddylation inhibitors; AID 652217; 1,800 tested, 13% active; shares compounds with Neddylation inh; TR-FRET cullin neddylation biochemical assay; calls only at 25 µM; in the data active = inhibition above about 40%;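 also: neddylation substrate is the cullin 1 ring ligase complex with SKP2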
A number is an active result; n = inactive; x = no result shown; + = active, no number.

SMILES	Tb MetRS inh	Neddylation inh	CSN deneddyl inh	HNF4A DNA FP	Rpn11 block	PREPL inhibitor	Neddyl inh conf
Cc1ccc2nc3c(cc(C(=O)NCc4ccco4)c(=N)n3Cc3ccco3)c(=O)n2c1	n	56	n	n	n	n	n
COCCCn1c(=O)c2sccc2n2c(CCCC(=O)NCc3ccc(F)cc3)nnc12	n	42	n	n	n	n	n
CC(C)c1[nH]nc2c1C(c1ccc(OC(=O)c3ccco3)cc1)C(C#N)=C(N)O2 (stereo unspecified)	n	n	n	n	n	60	x
CCOC(=O)[C@]12CCC=C1N(Cc1ccc3c(c1)OCO3)C(=O)[C@H](CC(=O)NCCCN1CCCC1=O)C2	n	n	n	n	x	x	x
COc1ccc(N2CCN(C(=O)CN3c4cccc5cccc(c45)S3(=O)=O)CC2)cc1	n	n	n	n	n	n	x
COc1cc2cc(CN(CCCN3CCOCC3)C(=O)Nc3ccccc3F)c(=O)[nH]c2cc1OC	n	40.5	n	n	n	n	n
O=C(NCC(=O)N(CC1CCCO1)C(C(=O)NC1CCCCC1)c1cccnc1)c1cccs1 (stereo unspecified)	n	n	n	n	n	n	x
O=C(Nc1cccc2nsnc12)c1cccs1	n	x	n	n	n	n	n
CN(C)S(=O)(=O)c1cccc(-c2nn(-c3ccccc3)cc2/C=C(/C#N)C(=O)NCc2ccco2)c1	n	n	n	n	n	n	x
C=CCn1c(=O)/c(=C\c2ccsc2)s/c1=C(/C#N)C(=O)NCCN1CCOCC1	n	n	n	n	n	n	x
CCC1CCCCN1CCCNC(=O)c1cc2c(=O)[nH]c3ccccc3c2n1C (stereo unspecified)	n	40	n	n	n	n	n
CCS(=O)(=O)Nc1ccc(C2=NN(S(=O)(=O)CC)C(c3cccs3)C2)cc1 (stereo unspecified)	n	44	n	n	n	n	n
CNc1c(NS(=O)(=O)c2ccc(C(C)(C)C)cc2)c(=O)oc2ccccc12	n	42.1	n	n	n	n	n
COCCn1nnnc1C(C(C)C)N(Cc1cccnc1)Cc1cc2cc(OC)ccc2[nH]c1=O (stereo unspecified)	n	40	n	n	n	n	n
CC1CCc2c(sc(N)c2C(N)=O)C1 (stereo unspecified)	n	40	n	n	n	n	n
c1ccc(Cc2nc3ccccc3s2)cc1	n	n	n	n	n	x	x
O=c1[nH]c(Cc2cccs2)nc2scc(-c3ccc(Cl)cc3)c12	n	n	n	n	n	55	x
Cc1cc(C)n(-c2ccc3nnc(C)n3n2)n1	n	36	n	n	n	n	n
O=C(Cn1nc(-c2ccco2)ccc1=O)Nc1cc(Cl)ccc1Cl	n	47	n	n	n	n	n
N=c1c(C(=O)NCc2ccccc2)cc2c(=O)n3ccccc3nc2n1Cc1ccco1	n	x	n	n	n	n	x
COc1cc(C(=O)NC2CCN(C)CC2)ccc1Nc1ncc2c(n1)N(C1CCCCC1)CCC(=O)N2C	n	40	n	n	n	x	x
Cc1csc(SCC(=O)Nc2cc(S(=O)(=O)N(C)C)ccc2C)n1	n	n	n	n	n	n	x
O=C(CN1c2cccc3cccc(c23)S1(=O)=O)NC1CCCCC1	n	n	n	n	n	n	x
O=C1N(Cc2cccc(Cl)c2)C[C@@H]2C[C@@H](c3ccccn3)N3CCC[C@@]123	n	n	n	n	n	n	x
CCOC(=O)C1=C(C)N=c2sc(=Cc3ccc(OCC(=O)O)cc3)c(=O)n2C1c1ccc(Cl)cc1 (stereo unspecified)	n	n	35	n	x	x	x
SMILES	Tb MetRS inh	Neddylation inh	CSN deneddyl inh	HNF4A DNA FP	Rpn11 block	PREPL inhibitor	Neddyl inh conf
Oc1ccc(N=Nc2n[nH]c(-c3ccccc3)n2)cc1	n	n	n	n	n	n	x
CCCn1c(=O)[nH]c(=O)c2c1nc(-c1ccc(OC(F)F)c(OC)c1)n2CCOC	n	39	n	n	n	n	n
O=C(c1cnn2c(C(F)(F)F)cc(-c3ccc4c(c3)OCO4)nc12)N1CCCCC1	n	44.4	n	n	n	n	n
CCCn1c(=O)[nH]c(=O)c2c1nc(-c1ccccc1OC(F)F)n2CCOC	n	n	n	n	n	n	x
CCOC(=O)/C(=C/c1ccc(OC(=O)c2ccncc2)cc1)C(C)=O	n	n	36	n	n	n	x
C[C@H](NC(=O)c1ncn2c1c(=O)[nH]c1ccccc12)c1ccccc1	n	40	n	n	n	x	+
Cn1cncc1C#Cc1ccc2cc(CCO)oc(=O)c2c1	n	37	n	n	n	n	n
COc1cccc2cc(C(=O)NNC(=O)c3ccc(Br)cc3)c(=O)oc12	n	n	110	n	n	n	x
COc1ccc(NC(=O)CN(C)C(=O)/C=C/c2cn(-c3ccccc3)nc2-c2ccc(C)cc2)cc1	n	n	n	n	n	n	x
Cc1cc(OCC(=O)OCC(=O)N2CCCCC2)ccc1Cl	n	n	n	n	n	x	x
COC(=O)N/N=C/c1ccc(OC(=O)/C=C/c2ccco2)cc1	n	52.1	n	n	n	n	n
CCOC(=O)C1CCN(c2nc3ccccc3nc2C(C#N)C(=O)OC(C)COC)CC1 (stereo unspecified)	n	n	n	n	n	n	x
CCN(C(=O)c1cc(S(=O)(=O)N2CCc3ccccc32)cn1C)c1ccccc1	n	n	n	n	n	n	x
CC(=O)Nc1cccc(-c2csc(C(O)c3cccc(Cl)c3)n2)c1 (stereo unspecified)	n	n	n	n	n	x	x
CN1CCN(C(=O)c2cc3c(c(-c4cccc(-c5cc6ccccc6o5)c4)n2)[C@@H](CCO)N(S(=O)C(C)(C)C)C3)CC1 (stereo partly specified)	n	n	n	n	n	x	x
CCN(CC)CCCNC(=O)c1cc2c(=O)n(C)c3ccccc3c2n1C	n	41	n	n	n	n	n
Cn1c2ccc(F)cc2c2ncn(CCN3CCOCC3)c(=O)c21	n	n	n	n	n	n	x
Cc1ccc(CNC(=O)Nc2nnc([C@@H]3C[C@H](O)[C@@H](CO)O3)s2)cc1	n	n	n	n	n	x	x
O=C(COC(=O)/C=C/c1cccc(Cl)c1)Nc1cccc(S(=O)(=O)NC2=NCCC2)c1	n	n	n	n	n	n	x
O=C1OCC2=C1C(c1ccc(F)cc1)c1cc3c(cc1N2)OCCO3 (stereo unspecified)	n	x	n	n	n	x	x
O=C(c1ccc(F)c(S(=O)(=O)N2CCOCC2)c1)N1CCN(c2ncccn2)CC1	n	n	n	n	n	n	x
Cc1cccc(Cc2cccc(C)c2O)c1O	n	n	n	n	n	x	x
CCn1nc(NC(=O)c2cccnc2)c2cc3ccccc3nc21	n	40.9	n	n	n	n	n
O=C1CSC(c2cn(-c3ccccc3)nc2-c2ccccc2)N1Cc1ccco1 (stereo unspecified)	n	n	n	n	n	n	x
CCCCn1c(/N=C/c2ccc3c(c2)OCO3)nc2ccccc21	n	n	n	n	n	n	x
CC(=O)Nc1nonc1-c1nc2ccccc2n1CCC#N	n	45.5	n	n	n	n	n
CN(C)c1ccc(/C=N/NC(=O)Cn2nnc3ccccc32)cc1	n	40	n	n	n	n	n
